IC50 data for 26 molecules are collected here from ChEMBL document CHEMBL4304827, “Design, synthesis and evaluation of structurally diverse chrysin-chromene-spirooxindole hybrids as anticancer agents” (Bioorg Med Chem, 2019).

pIC50: −log10 of the molar value. A value given as a limit tells only on which side of the number the result lay.

One test deals with A549. Nature of the test: Antiproliferative activity against human A549 cells assessed as reduction in cell proliferation incubated for 48 hrs by MTT assay. To be noted: A549, 48 h. It is filed as functional, cell-based. An outline of the steps: (§1)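 Log-phase cells were plated at 5 × 10^3/well in RPMI-1640 with 10% FBS and cultured 24 h. Compounds were added at graded concentrations (DMSO <0.1%) for 48 h. MTT (5 mg/mL) was added for about 4 h, formazan was dissolved in DMSO and A490 was read. IC50 was calculated from ≥3 independent experiments and reported as mean ± SD. Chrysin served as positive control.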
(In general: Tetrazolium assays rely on reduction of a dye to a coloured formazan, in cell work by metabolically active cells.)

In another test the test system is PC-3. The test can be described thus: Antiproliferative activity against human PC3 cells assessed as reduction in cell proliferation incubated for 48 hrs by MTT assay. It is filed as functional, cell-based. Particulars: PC-3, 48 h. An outline of the steps: as §1
For a further test, the system named is NCI-H1299. Nature of the test: Antiproliferative activity against human H1299 cells assessed as reduction in cell proliferation incubated for 48 hrs by MTT assay. It is filed as functional, cell-based. To be noted: NCI-H1299, 48 h. The essentials: as §1
A further test deals with K562. Nature of the test: Antiproliferative activity against human K562 cells assessed as reduction in cell proliferation incubated for 48 hrs by MTT assay. It is filed as functional, cell-based. Particulars: K562, 48 h. The essentials: as §1
Another test relates to MRC5. The test can be described thus: Cytotoxicity against human MRC5 cells assessed as reduction in cell proliferation incubated for 48 hrs by MTT assay. Particulars: MRC5, 48 h. The format is cell-based. The essentials: as §1

For orientation: pIC50 means the negative decadic logarithm of the IC50, by convention in mol/L. `N#CC1=C(N)Oc2cc3oc(-c4ccccc4)cc(=O)c3c(O)c2C12C(=O)N(Cc1ccccc1)c1ccc(Br)cc12` (stereo not given): the negative logarithm of the IC50 (pIC50) in the test with A549 is less than 4.30; in the test with PC-3 it was less than 4.30; in the test with NCI-H1299 it was less than 4.30; in the test on K562, 4.44.

For `CCN1C(=O)C2(C(C#N)=C(N)Oc3cc4oc(-c5ccccc5)cc(=O)c4c(O)c32)c2cccc(C)c21` (stereo not given), the negative-log IC50 (pIC50) in the test on A549, in the test with PC-3, with NCI-H1299 and with K562 was less than 4.30 in each case.

As to `CCN1C(=O)C2(C(C#N)=C(N)Oc3cc4oc(-c5ccc(OC)cc5OC)cc(=O)c4c(O)c32)c2cc(Br)ccc21` (stereo not given), the pIC50 with A549 was less than 4.30; in the test on PC-3, less than 4.30; in the test on NCI-H1299, less than 4.30; in the test on K562 it was 4.79.

Turning to `COc1ccc2c(c1)C1(C(=O)N2Cc2ccccc2)C(C#N)=C(N)Oc2cc3oc(-c4ccccc4)cc(=O)c3c(O)c21` (stereo not given), the negative logarithm of the IC50 (pIC50) in the test on A549, in the test on PC-3, with NCI-H1299 and with K562 was less than 4.30 in each case.

Consider `CCN1C(=O)C2(C(C#N)=C(N)Oc3cc4oc(-c5ccccc5)cc(=O)c4c(O)c32)c2cc(C)ccc21` (stereo not given), for which the negative logarithm of the IC50 (pIC50) in the test on A549, in the test with PC-3, in the test with NCI-H1299 and in the test on K562 was less than 4.30 each time.

`N#CC1=C(N)Oc2cc3oc(-c4ccccc4)cc(=O)c3c(O)c2C12C(=O)N(c1ccccc1)c1ccccc12` (stereo not given): the pIC50 in the test on A549, in the test on PC-3, with NCI-H1299 and in the test on K562 was less than 4.30 each time.

As for `COc1ccc(-c2cc(=O)c3c(O)c4c(cc3o2)OC(N)=C(C#N)C42C(=O)N(C)c3ccc(C)cc32)c(OC)c1` (stereo not given), the pIC50 in the test with A549 was less than 4.30; in the test on PC-3 it was less than 4.30; in the test on NCI-H1299, less than 4.30; in the test on K562 it was 4.92.

For `N#CC1=C(N)Oc2cc3oc(-c4ccccc4)cc(=O)c3c(O)c2C12C(=O)Nc1cc(Br)ccc12` (stereo not given), the pIC50 is 5.03 in the test on A549, 4.61 in the test with PC-3, 4.84 in the test with NCI-H1299 and 5.06 with K562.

Take `N#CC1=C(N)Oc2cc3oc(-c4ccccc4)cc(=O)c3c(O)c2C12C(=O)Nc1c(Cl)cccc12` (stereo not given): the pIC50 in the test on A549 is less than 4.30; with PC-3, less than 4.30; in the test with NCI-H1299, less than 4.30; with K562 it was 4.43.

`CN1C(=O)C2(C(C#N)=C(N)Oc3cc4oc(-c5ccccc5)cc(=O)c4c(O)c32)c2cc(Cl)ccc21` (stereo not given): the pIC50 was 5.33 in the test with A549, 4.67 in the test on PC-3, 4.95 in the test with NCI-H1299 and 5.36 with K562.

Take `CCN1C(=O)C2(C(C#N)=C(N)Oc3cc4oc(-c5ccc(OC)cc5OC)cc(=O)c4c(O)c32)c2cc(Cl)ccc21` (stereo not given): the pIC50 in the test on A549 is less than 4.30; with PC-3 it was less than 4.30; with NCI-H1299, less than 4.30; in the test on K562, 5.07.

As to `CC(C)(C)OC(=O)CN1C(=O)C2(C(C#N)=C(N)Oc3cc4oc(-c5ccccc5)cc(=O)c4c(O)c32)c2ccccc21` (stereo not given), the negative logarithm of the IC50 (pIC50) in the test with A549, in the test with PC-3, in the test with NCI-H1299 and in the test on K562 was less than 4.30 in each case.

`Cc1ccc2c(c1)C1(C(=O)N2Cc2ccccc2)C(C#N)=C(N)Oc2cc3oc(-c4ccccc4F)cc(=O)c3c(O)c21` (stereo not given): the pIC50 in the test with A549, in the test with PC-3, in the test on NCI-H1299 and with K562 was less than 4.30 each time.

As to `O=c1cc(-c2ccccc2)oc2cc(O)cc(O)c12` [CHRYSIN], the negative-log IC50 (pIC50) in the test with MRC5 is less than 4.00; with A549, less than 4.30; in the test with PC-3, less than 4.30; in the test on NCI-H1299, less than 4.30; with K562, less than 4.30.

In the case of `Cc1ccc2c(c1)C1(C(=O)N2C)C(C#N)=C(N)Oc2cc3oc(-c4ccccc4)cc(=O)c3c(O)c21` (stereo not given), the negative-log IC50 (pIC50) is 5.15 in the test on A549, less than 4.30 with PC-3, 4.99 in the test on NCI-H1299 and 5.23 in the test on K562.

As for `CN1C(=O)C2(C(C#N)=C(N)Oc3cc4oc(-c5ccccc5)cc(=O)c4c(O)c32)c2ccccc21` (stereo not given), the pIC50 in the test on A549, with PC-3, in the test with NCI-H1299 and with K562 was less than 4.30 in each case.

`N#CC1=C(N)Oc2cc3oc(-c4ccccc4)cc(=O)c3c(O)c2C12C(=O)N(Cc1ccccc1)c1c(Cl)cccc12` (stereo not given): the pIC50 is less than 4.30 in the test with A549, less than 4.30 in the test on PC-3, less than 4.30 in the test with NCI-H1299 and 4.32 with K562.

Regarding `Cc1ccc2c(c1)C1(C(=O)N2)C(C#N)=C(N)Oc2cc3oc(-c4ccccc4)cc(=O)c3c(O)c21` (stereo not given), the pIC50 in the test on A549, in the test on PC-3, in the test with NCI-H1299 and in the test with K562 was less than 4.30 in each case.

`N#CC1=C(N)Oc2cc3oc(-c4ccccc4)cc(=O)c3c(O)c2C12C(=O)N(Cc1ccccc1)c1ccc(F)cc12` (stereo not given): the pIC50 in the test with A549, with PC-3, in the test with NCI-H1299 and in the test with K562 was less than 4.30 throughout.

As for `N#CC1=C(N)Oc2cc3oc(-c4ccccc4)cc(=O)c3c(O)c2C12C(=O)Nc1cc(Cl)ccc12` (stereo not given), the pIC50 in the test on A549 is 5.07; with PC-3, 4.59; in the test with NCI-H1299 it was 4.78; in the test on K562, 5.03.

Turning to `N#CC1=C(N)Oc2cc3oc(-c4ccccc4)cc(=O)c3c(O)c2C12C(=O)Nc1ccccc12` (stereo not given), the negative-log IC50 (pIC50) was 4.42 with A549, less than 4.30 in the test with PC-3, less than 4.30 with NCI-H1299 and 4.44 with K562.

Consider `Cc1ccc2c(c1)C1(C(=O)N2Cc2ccccc2)C(C#N)=C(N)Oc2cc3oc(-c4ccccc4)cc(=O)c3c(O)c21` (stereo not given), for which the pIC50 in the test with A549, in the test with PC-3, in the test on NCI-H1299 and in the test on K562 was less than 4.30 throughout.

Consider `COc1ccc(-c2cc(=O)c3c(O)c4c(cc3o2)OC(N)=C(C#N)C42C(=O)N(Cc3ccccc3)c3ccccc32)c(OC)c1` (stereo not given), for which the pIC50 in the test on A549, in the test on PC-3, in the test on NCI-H1299 and in the test with K562 was less than 4.30 in each case.

As for `Cc1cccc2c1N(Cc1ccccc1)C(=O)C21C(C#N)=C(N)Oc2cc3oc(-c4ccccc4)cc(=O)c3c(O)c21` (stereo not given), the negative-log IC50 (pIC50) in the test with A549, in the test on PC-3, in the test with NCI-H1299 and with K562 was less than 4.30 each time.

For the molecule `N#CC1=C(N)Oc2cc3oc(-c4ccccc4)cc(=O)c3c(O)c2C12C(=O)N(Cc1ccccc1)c1ccc(Cl)cc12` (stereo not given), the pIC50 in the test on A549 is less than 4.30; in the test with PC-3, less than 4.30; in the test on NCI-H1299, less than 4.30; with K562 it was 4.44.

As for `CN1C(=O)C2(C(C#N)=C(N)Oc3cc4oc(-c5ccccc5)cc(=O)c4c(O)c32)c2cccc(Cl)c21` (stereo not given), the pIC50 in the test on A549 was less than 4.30; with PC-3, less than 4.30; with NCI-H1299 it was less than 4.30; in the test on K562, 4.38.
